We go through twelve compounds from ChEMBL document CHEMBL3994597, “Resin Glycosides from Ipomoea alba Seeds as Potential Chemosensitizers in Breast Carcinoma Cells” (J Nat Prod, 2016).

Assay [1] has as its system MCF7. As to the kind of experiment: Cytotoxicity against multidrug resistant human MCF7 cells cultured in vinblastine containing medium assessed as growth inhibition after 72 hrs by SRB assay. Format: functional, cell-based. To be noted: MCF7, 72 h. A digest of the protocol:
(§1)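 Cells in log phase, grown in RPMI 1640 with 10% FBS at 37 °C, 5% CO2, humidified, were exposed in triplicate to test samples at 0.2−25 μg/mL for 72 h. Growth was read by sulforhodamine B staining. IC50 is the concentration giving 50% growth inhibition relative to untreated control, taken from a semilog plot of concentration (μg/mL) against % inhibition. Vinblastine served as positive control.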
(The SRB assay estimates cell density from bound dye.)

Assay [2] deals with MCF7. Nature of the assay: Cytotoxicity against multidrug resistant human MCF7 cells cultured in vinblastine free medium assessed as growth inhibition after 72 hrs by SRB assay. The class given is functional, cell-based. The following applies: MCF7, 72 h. Summed up:
as §1

The test system of assay [3] is MCF7. Nature of the assay: Cytotoxicity against vinblastine-sensitive human MCF7 cells assessed as growth inhibition after 72 hrs by SRB assay. The following applies: MCF7, 72 h. Format: functional, cell-based. A digest of the protocol: as §1
Assay [4] concerns MCF7. As to the kind of experiment: Potentiation of vinblastine-induced cytotoxicity against vinblastine-sensitive human MCF7 cells assessed as fold reduction in vinblastine IC50 at 25 ug/ml after 72 hrs by SRB assay relative to vinblastine alone. Format: functional. Summed up: (§2)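 Modulation assay in sensitive MCF-7 or resistant MCF-7/Vin cells. Cells received vinblastine at 0.00064−10 μg/mL, alone or with glycolipid at 25 or 5 μg/mL, for 72 h. Read-out was SRB, and vinblastine IC50 was derived as in the cytotoxicity assay. Reversal fold = IC50 of vinblastine alone / IC50 with glycolipid. Reserpine at 5 μg/mL served as positive control. Values are mean ± SD of three independent experiments.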

In the next assay the test system is HCT-15. As to the kind of experiment: Cytotoxicity against human HCT15 cells assessed as growth inhibition after 72 hrs by SRB assay. Format: functional, cell-based. To be noted: HCT-15, 72 h. Summed up:
as §1

The species entered for assay [5] is Homo sapiens. As to the kind of experiment: Inhibition of multidrug resistance efflux pump in multidrug resistant human MCF7 cells cultured in vinblastine containing medium assessed as potentiation of vinblastine-induced cytotoxicity by measuring fold reduction in vinblastine IC50 at 25 ug/ml after 72 hrs by SRB assay relative to vinblastine alone. A digest of the protocol: (§3)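 MCF-7/Vin+ resistant cells were kept in medium containing 0.192 μg/mL vinblastine to hold resistance.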

The next assay relates to MDA-MB-231. Nature of the assay: Cytotoxicity against human MDA-MB-231 cells assessed as growth inhibition after 72 hrs by SRB assay. Format: functional, cell-based. The following applies: MDA-MB-231, 72 h. Summed up: as §1
The species entered for assay [6] is Homo sapiens. Nature of the assay: Inhibition of multidrug resistance efflux pump in multidrug resistant human MCF7 cells cultured in vinblastine free medium assessed as potentiation of vinblastine-induced cytotoxicity by measuring fold reduction in vinblastine IC50 at 25 ug/ml after 72 hrs by SRB assay relative to vinblastine alone. A digest of the protocol:
(§4)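 MCF-7/Vin− cells were a stock of the resistant line maintained in vinblastine-free medium.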

The test system of a further assay is HeLa. As to the kind of experiment: Cytotoxicity against human HeLa cells assessed as growth inhibition after 72 hrs by SRB assay. Format: functional, cell-based. A digest of the protocol:
as §1

Another assay deals with HCT-116. Nature of the assay: Cytotoxicity against human HCT116 cells assessed as growth inhibition after 72 hrs by SRB assay. The following applies: HCT-116, 72 h. Format: functional, cell-based. Summed up:
as §1

For assay [7], the species on record is Homo sapiens. As to the kind of experiment: Inhibition of multidrug resistance efflux pump in multidrug resistant human MCF7 cells cultured in vinblastine containing medium assessed as potentiation of vinblastine-induced cytotoxicity by measuring fold reduction in vinblastine IC50 at 5 ug/ml after 72 hrs by SRB assay relative to vinblastine alone. Summed up:
as §3

In assay [8] the test system is MCF7. Nature of the assay: Potentiation of vinblastine-induced cytotoxicity against vinblastine-sensitive human MCF7 cells assessed as fold reduction in vinblastine IC50 at 5 ug/ml after 72 hrs by SRB assay relative to vinblastine alone. Format: functional. A digest of the protocol:
as §2

Assay [9] is filed under the species Homo sapiens. As to the kind of experiment: Inhibition of multidrug resistance efflux pump in multidrug resistant human MCF7 cells cultured in vinblastine free medium assessed as potentiation of vinblastine-induced cytotoxicity by measuring fold reduction in vinblastine IC50 at 5 ug/ml after 72 hrs by SRB assay relative to vinblastine alone. A digest of the protocol:
as §4

The IC50 is the concentration needed to halve the response being measured.

In the case of `Cc1c2ccncc2c(C)c2c1[nH]c1ccccc12` [ELLIPTECINE], the IC50 is 2000 nM with MCF7 [1] and 1600 nM in the assay with MCF7 [2].
As for `COc1cc2c(c(OC)c1OC)-c1ccc(OC)c(=O)cc1[C@@H](NC(C)=O)CC2` [COLCHICINE], the IC50 is 2800 nM in the assay on MCF7 [1], 2800 nM with MCF7 [2] and 0.05 µM in the assay on MCF7 [3].
As for `CC[C@@]1(O)C(=O)OCc2c1cc1n(c2=O)Cc2cc3ccccc3nc2-1` [CAMPTOTHECIN], the IC50 in the assay with MCF7 [1] was less than 1.8 nM; with MCF7 [2], less than 1.8 nM; in the assay with MCF7 [3], less than 0.0018 µM.
As to `C/C=C(\C)C(=O)O[C@H]1[C@@H]2O[C@H]3[C@H](O[C@@H](CCC)CCCCCCCCCC(=O)O[C@@H]4[C@@H](O)[C@H](C)O[C@@H](O[C@H]5[C@H](O)[C@@H](C)O[C@@H](O[C@H]([C@H]1O)[C@H](C)O2)[C@@H]5O[C@@H]1O[C@@H](C)[C@H](O)[C@@H](O)[C@H]1OC(=O)[C@H](C)[C@@H](C)O)[C@@H]4O)O[C@H](C)[C@@H](O)[C@@H]3O`, the “fold change (FC)” value was 37 in the assay with MCF7 [4], 3 in the assay filed under Homo sapiens [5] and 283 in the assay listed under Homo sapiens [6]. Also, the IC50 in the assay on HCT-15 was greater than 20 µM; with MDA-MB-231, greater than 20 µM; in the assay on MCF7 [1], greater than 20000 nM; in the assay on MCF7 [2], greater than 20000 nM; in the assay with MCF7 [3], greater than 20 µM; in the assay on HeLa, greater than 20 µM. Further, the IC50 in the assay with HCT-116 is greater than 20 µM.
On to `CC[C@]1(O)C[C@@H]2CN(CCc3c([nH]c4ccccc34)[C@@](C(=O)OC)(c3cc4c(cc3OC)N(C)[C@H]3[C@@](O)(C(=O)OC)[C@H](OC(C)=O)[C@]5(CC)C=CCN6CC[C@]43[C@@H]65)C2)C1` [VINBLASTINE], for which the IC50 in the assay on HCT-15 turned out to be 0.06 µM; in the assay on MDA-MB-231 it was 0.01 µM; in the assay with MCF7 [1], 1300 nM; in the assay with MCF7 [2], 1100 nM; in the assay on MCF7 [3] it was 0.06 µM; with HeLa, 0.002 µM. For the same compound, in the assay on HCT-116, the IC50 is 0.05 µM.
Regarding `C/C=C(\C)C(=O)O[C@H]1[C@H](O[C@H]2[C@@H]3O[C@H]4[C@H](O[C@@H](CCC)CCCCCCCCCC(=O)O[C@H]5[C@H](O[C@H]6[C@H](OC[C@@H](O3)[C@@H](O)[C@@H]2O)O[C@H](C)[C@@H](O)[C@@H]6O)O[C@@H](C)[C@H](O)[C@H]5O)O[C@H](C)[C@@H](O)[C@@H]4O)O[C@@H](C)[C@H](O)[C@H]1O`, the “fold change (FC)” value stood at 4 in the assay on MCF7 [4], 3 in the assay listed under Homo sapiens [5] and 1700 in the assay listed under Homo sapiens [6]. Moreover, the IC50 is greater than 20 µM with HCT-15; greater than 20 µM in the assay on MDA-MB-231; greater than 20000 nM with MCF7 [1]; greater than 20000 nM in the assay with MCF7 [2]; greater than 20 µM in the assay on MCF7 [3]; greater than 20 µM in the assay on HeLa. Further, the IC50 with HCT-116 is greater than 20 µM.
Turning to `COC(=O)[C@H]1[C@H]2C[C@@H]3c4[nH]c5cc(OC)ccc5c4CCN3C[C@H]2C[C@@H](OC(=O)c2cc(OC)c(OC)c(OC)c2)[C@@H]1OC` [RESERPINE], the values for the fold change (FC) in the assay listed under Homo sapiens [7], with MCF7 [8] and in the assay filed under Homo sapiens [9] were 3, 11 and 20, respectively.
For `CCC[C@H]1CCCCCCCCCC(=O)O[C@H]2[C@H](OC[C@H]3O[C@@H](O[C@H]4[C@H](O1)O[C@H](C)[C@@H](O)[C@@H]4O)[C@H](O[C@@H]1O[C@@H](C)[C@H](OC(C)=O)[C@@H](O)[C@H]1O)[C@@H](O)[C@@H]3O)O[C@H](C)[C@@H](O)[C@@H]2OC(=O)[C@H](C)[C@@H](C)O`, the “fold change (FC)” value in the assay on MCF7 [4] amounted to 4; in the assay filed under Homo sapiens [5], 2; in the assay filed under Homo sapiens [6], 1. Also, the IC50 with HCT-15 is greater than 20 µM; in the assay with MDA-MB-231, greater than 20 µM; with MCF7 [1] it was greater than 20000 nM; in the assay with MCF7 [2] it was greater than 20000 nM; in the assay on MCF7 [3], greater than 20 µM; in the assay on HeLa, greater than 20 µM. The half-inhibitory concentration (IC50) with HCT-116 was greater than 20 µM.
As to `C/C=C(\C)C(=O)O[C@@H]1[C@H](O)[C@@H](O)[C@H](O[C@@H]2[C@@H](O)[C@@H](OC(=O)/C(C)=C/C)[C@H](O[C@H]3[C@@H]4O[C@H]5[C@H](O[C@@H](CCCCC)CCCCCCCCCC(=O)O[C@H]3[C@H](O)[C@@H](CO)O4)O[C@H](C)[C@@H](O)[C@@H]5O)O[C@H]2C)O[C@@H]1C`, the “fold change (FC)” value with MCF7 [4] is greater than 87; in the assay filed under Homo sapiens [5], greater than 2520; in the assay filed under Homo sapiens [6], greater than 1980. The IC50 with HCT-15 was 9.8 µM; with MDA-MB-231, 11.6 µM; with MCF7 [1], 17000 nM; with MCF7 [2], 16300 nM; with MCF7 [3] it was 8 µM; in the assay on HeLa it was 9.6 µM. The half-maximal inhibitory concentration (IC50) in the assay with HCT-116 amounted to 15.9 µM.
Consider `CCC[C@H]1CCCCCCCCCC(=O)O[C@H]2[C@H](O[C@H]3[C@H](O)[C@@H](C)O[C@@H](O[C@H]4[C@H](O1)O[C@H](C)[C@@H](O)[C@@H]4O)[C@@H]3O[C@@H]1O[C@@H](C)[C@H](OC(C)=O)[C@@H](O)[C@H]1O)O[C@H](C)[C@@H](O)[C@@H]2OC(=O)[C@H](C)[C@@H](C)O`, for which the “fold change (FC)” value in the assay with MCF7 [4] was 34; in the assay listed under Homo sapiens [5] it was 201; in the assay listed under Homo sapiens [6], 322. Also, the IC50 was greater than 20 µM in the assay on HCT-15; greater than 20 µM with MDA-MB-231; greater than 20000 nM in the assay with MCF7 [1]; greater than 20000 nM with MCF7 [2]; greater than 20 µM with MCF7 [3]; greater than 20 µM in the assay with HeLa. The IC50 in the assay with HCT-116 is greater than 20 µM.
Consider `COc1cc([C@@H]2c3cc4c(cc3[C@H](O)[C@H]3COC(=O)[C@H]23)OCO4)cc(OC)c1OC` [PODOFILOX], for which the figures for the IC50 in the assay on MCF7 [1], in the assay with MCF7 [2] and in the assay with MCF7 [3] were 300 nM, 200 nM and 0.02 µM, respectively.
On to `C/C=C(\C)C(=O)O[C@@H]1[C@H](O)[C@@H](O)[C@H](O[C@@H]2[C@@H](O)[C@@H](OC(=O)/C(C)=C/C)[C@H](O[C@H]3[C@@H]4O[C@H]5[C@H](O[C@@H](CCC)CCCCCCCCCC(=O)O[C@H]3[C@H](O)[C@@H](CO)O4)O[C@H](C)[C@@H](O)[C@@H]5O)O[C@H]2C)O[C@@H]1C`, for which the “fold change (FC)” value with MCF7 [4] was greater than 87; in the assay listed under Homo sapiens [5], greater than 2520; in the assay filed under Homo sapiens [6], 5. The IC50 is 14.3 µM with HCT-15; greater than 20 µM in the assay with MDA-MB-231; greater than 20000 nM in the assay on MCF7 [1]; greater than 20000 nM with MCF7 [2]; 15.1 µM in the assay with MCF7 [3]; 17.4 µM in the assay on HeLa. Further, the IC50 in the assay on HCT-116 is 15.1 µM.
